# Results of several laboratories.
# Lines come from different studies, so protocols differ.
# Target: Aurora kinase A (AURKA, Homo sapiens, UniProt O14965)
# Residues used in one study (O14965 1-403): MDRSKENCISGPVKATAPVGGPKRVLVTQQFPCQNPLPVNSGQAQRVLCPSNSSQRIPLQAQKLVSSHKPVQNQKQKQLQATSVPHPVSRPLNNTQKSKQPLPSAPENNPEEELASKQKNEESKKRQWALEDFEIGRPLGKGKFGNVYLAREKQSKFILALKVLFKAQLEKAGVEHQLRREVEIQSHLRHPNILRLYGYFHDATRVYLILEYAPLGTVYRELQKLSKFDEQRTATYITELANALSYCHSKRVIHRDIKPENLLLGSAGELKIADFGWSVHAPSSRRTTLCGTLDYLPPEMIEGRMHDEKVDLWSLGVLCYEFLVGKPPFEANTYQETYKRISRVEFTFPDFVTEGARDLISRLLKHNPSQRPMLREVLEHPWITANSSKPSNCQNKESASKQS
SMILES,effect on,action,method,tested at,quantity,result
CNc1cccc2cc(C(=O)Nc3ccc(C(=O)O)cc3)c(=O)[nH]c12,enzyme activity,inhibitor,,10 µM,inhibition,16%
Cc1cc(NC(=O)c2cccc(S(F)(F)(F)(F)F)c2)cc(-n2ccn3nc(-c4cccnc4)cc23)c1,cell-free assay,,competition with immobilised ligand,1 µM,remaining binding,84.9%
CNC(=O)c1cc(Oc2ccc(NC(=O)Nc3ccc(Cl)c(C(F)(F)F)c3)cc2)ccn1,enzyme activity,inhibitor,,0.3 µM,inhibition,16%
C[C@@H]1CN(c2cc(-c3n[nH]c4ccc(OC5(C)CC5)cc34)ncn2)C[C@H](C)O1,cell-free assay,,competition with immobilised ligand,0.1 µM,remaining binding,94%
O=C(Nc1cnn(-c2csc(C(=O)NC3COC3)c2)c1)Nc1ccccc1Cl,enzyme activity,inhibitor,,5 µM,remaining activity,105%
O=C1Nc2ccc(Cl)cc2C1=Cc1cc(Cl)c(O)c(Cl)c1,cell-free assay,,,0.5 µM,remaining signal,64.2%
Cc1[nH]c(/C=C2\C(=O)Nc3ccc(F)cc32)c(C)c1C(=O)N[C@H]1CCN(C(=O)N(C)C)C1,enzyme activity,inhibitor,,0.1 µM,remaining activity,82%
COc1cc2ncnc(Nc3ccc(Oc4ccccc4)c(C)c3C)c2cc1OC,enzyme activity,inhibitor,,1 µM,inhibition,13%
Cc1ccc(C(=O)Nc2ccc(CN3CCN(C)CC3)c(C(F)(F)F)c2)cc1C#Cc1cnc2cccnn12,enzyme activity,inhibitor,,23.5 nM,remaining activity,97%
CCN(CC)c1ccc(C2=NNC(=O)CC2C)cc1[N+](=O)[O-] (centres unmarked),enzyme activity,inhibitor,,10 µM,remaining activity,93%
CNC(=O)c1ccccc1Nc1cc(Nc2ccc(N3CCOCC3)cc2OC)ncc1C(F)(F)F,enzyme activity,inhibitor,,1 µM,inhibition,> 50%
C[C@@H]1CCN(C(=O)CC#N)C[C@@H]1N(C)c1ncnc2[nH]ccc12,cell-free assay,inhibitor,,0.5 µM,remaining signal,84.1%
CS(=O)(=O)Nc1cccc(-c2csc(NC(=O)CSc3nc4nccnc4c(=O)n3CCc3ccccc3)n2)c1,enzyme activity,inhibitor,,10 µM,inhibition,0%
Cc1ccc(Nc2nccc(N(C)c3ccc4c(C)n(C)nc4c3)n2)cc1S(N)(=O)=O,enzyme activity,inhibitor,,0.3 µM,inhibition,73%
Cc1nc(Cc2cccc(C(F)(F)F)c2)sc1-c1ccc(C(N)=O)nc1,cell-free assay,,competition with immobilised ligand,1 µM,remaining binding,100%
CC(C)(C)c1nc(-c2cccc(NS(=O)(=O)c3c(F)cccc3F)c2F)c(-c2ccnc(N)n2)s1,enzyme activity,inhibitor,radiometric,1 µM,remaining activity,102%
CCN(CC)CCNC(=O)c1c(C)[nH]c(/C=C2\C(=O)Nc3ccc(F)cc32)c1C,enzyme activity,inhibitor,,0.3 µM,inhibition,28%
O=Nc1c(-c2c(O)[nH]c3ccccc23)[nH]c2ccccc12,cell-free assay,,,0.5 µM,remaining signal,21.3%
COc1cc(/C=C/C(=O)CC(=O)/C=C/c2ccc(O)c(OC)c2)ccc1O,enzyme activity,inhibitor,,1 µM,activity vs control,85%
O=C(N1CCS(=O)(=O)CC1)N1C[C@H](c2ccc(OC(F)(F)F)cc2)C[C@H](c2nc(C3CC3)no2)C1,cell-free assay,,competition with immobilised ligand,1 µM,remaining binding,100%
CC(C)c1ccc(NC(=O)c2cccs2)c(-c2nc3ccccc3[nH]c2=O)c1,enzyme activity,inhibitor,,1 µM,activity vs control,83%
Cc1c(NC(=O)c2cc(C(N)=O)nc3cc(F)ccc23)c(C(F)(F)F)nn1Cc1ccc(C#N)cc1,cell-free assay,,competition with immobilised ligand,1 µM,remaining binding,89%
COc1cc(Nc2cnc(C#N)c(O[C@H](C)CN(C)C)n2)ncc1-c1cnn(C)c1,enzyme activity,inhibitor,radiometric,1 µM,remaining activity,84%
CCC(=N\O)/C(C)=C/c1ccc(F)cc1,cell-free assay,,competition with immobilised ligand,1 µM,remaining binding,100%
FC(F)c1nc2ccccc2n1-c1nc(N2CCOCC2)nc(N2CCOCC2)n1,enzyme activity,inhibitor,,10 µM,remaining activity,99%
CNC(=O)Nc1ccc2c(c1)CC[C@@]21OC(=O)N(CC(=O)N(Cc2ccc(F)cc2)[C@@H](C)C(F)(F)F)C1=O,cell-free assay,,competition with immobilised ligand,1 µM,remaining binding,80%
Cc1cc(NC(=O)c2cccc3cc(-c4cccc5[nH]nc(N)c45)ccc23)ccc1F,enzyme activity,inhibitor,,0.1 µM,activity vs control,95%
Oc1cccc(-c2nc(N3CCOCC3)c3oc4ncccc4c3n2)c1,enzyme activity,inhibitor,,10 µM,remaining activity,92%
CSc1nc(C)c(-c2ccnc(Nc3ccc(N4CCOCC4)cc3)c2)[nH]1,enzyme activity,inhibitor,,10 µM,inhibition,40.6%
CN(c1ccnc(CNc2nc(Nc3ccc4c(c3)CC(=O)N4)ncc2C(F)(F)F)n1)S(C)(=O)=O,cell-free assay,,competition with immobilised ligand,1 µM,remaining binding,14%
CCN(CC)CCNC(=O)c1c(C)[nH]c(/C=C2\C(=O)Nc3ccc(F)cc32)c1C,enzyme activity,inhibitor,,1 µM,remaining activity,43%
COc1cc(Cl)c(C(=O)N[C@@H](CN[C@H]2CC[C@@H](N)CC2)Cc2ccc(C#N)cc2)cc1-c1ccc(CN[C@H](C)c2ccc(C)cc2)o1,enzyme activity,inhibitor,,1 µM,remaining activity,98%
